This note sets out measurements from ChEMBL document CHEMBL5380846, “2-Aminobenzoxazole Derivatives as Potent Inhibitors of the Sphingosine-1-Phosphate Transporter Spinster Homolog 2 (Spns2)” (J Med Chem, 2023).

Calls of active or inactive are those of the source. The rule behind the calls is not given here.

The target of one assay is T1, Sphingosine-1-phosphate transporter SPNS2 (Mus musculus) (UniProt Q91VM4).
T1 sequence (whole entry): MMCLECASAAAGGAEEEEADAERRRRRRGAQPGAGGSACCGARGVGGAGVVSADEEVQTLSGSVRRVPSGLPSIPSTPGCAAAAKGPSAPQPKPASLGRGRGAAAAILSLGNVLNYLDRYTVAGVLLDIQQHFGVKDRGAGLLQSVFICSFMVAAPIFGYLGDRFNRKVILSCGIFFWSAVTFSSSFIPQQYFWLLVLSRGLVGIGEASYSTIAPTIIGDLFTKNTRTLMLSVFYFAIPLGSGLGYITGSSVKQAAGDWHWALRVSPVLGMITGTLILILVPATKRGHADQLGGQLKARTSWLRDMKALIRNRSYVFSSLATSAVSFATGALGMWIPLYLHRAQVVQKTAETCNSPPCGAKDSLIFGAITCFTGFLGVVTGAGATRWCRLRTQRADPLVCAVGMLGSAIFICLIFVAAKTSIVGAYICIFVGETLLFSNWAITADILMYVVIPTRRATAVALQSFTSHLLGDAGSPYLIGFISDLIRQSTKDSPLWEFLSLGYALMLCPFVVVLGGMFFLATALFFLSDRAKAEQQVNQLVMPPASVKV
Kind of assay: Inhibition of mouse Spns2 expressed in Hela cells assessed as S1P release at 1 uM incubated for 18 to 20 hrs by LC-MS/MS analysis relative to control. It is filed as cell-based. To be noted: time 18-20 hrs. A digest of the protocol:
(§1)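 HeLa cells stably transfected (G418 selection) with mouse Spns2, grown to near confluence. Medium was replaced with RPMI 1640 containing 0.2% fatty acid-free BSA, 1 mM 4-deoxypyridoxine, 2 mM NaF and 0.2 mM Na3VO4. Compound was added to duplicate wells (0-2 μM) for 18–20 h. Medium S1P was measured by LC-MS/MS against d7-S1P and expressed as % inhibition versus no-inhibitor control.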
As usually defined, the inhibition is the drop in the measured response relative to a control, in per cent. In the case of `CCCCCCCCCCc1ccc2oc(NCCN)nc2c1`, the inhibition was 16%.
On the same count and under the same terms, the result for `CCCCCCCCCCc1ccc2oc(CCN)nc2c1` reads 5%; that for `CCCCCCCCCCc1ccc2oc(N(CCN)CCN)nc2c1`, 25%.
Same read-out and setting: the result for `CCCCCCCCCCc1ccc2oc(NC[C@@H]3CCCN3)nc2c1` reads 6%; that for `CCCCCCCCCCc1ccc2oc(NCC3CCNCC3)nc2c1`, 14%.
As to `CCCCCCCCCCc1ccc2oc(NCCCCCN)nc2c1`, the inhibition was found to be 35%.
On the same count and under the same terms, the result for `CCCCCCCCCCc1ccc2oc(CCCCCN)nc2c1` reads 25%; that for `CCCCCCCCCCc1ccc2oc(CCCN)nc2c1`, 40%.
For `CCCCCCCCCCc1ccc2oc(N3CC[C@@H](N)C3)nc2c1`, the inhibition was 4%.
As for `CCCCCCCCCCc1ccc2oc(NC[C@@H]3CCCNC3)nc2c1`, the inhibition amounted to 32%.
The same measure, in the same setting: the result for `CCCCCCCCCCc1ccc2oc(N[C@H]3CCNC3)nc2c1` reads 75%.
Turning to `CCCCCCCCCCc1ccc2oc(N[C@H]3CCCNC3)nc2c1`, the inhibition stood at 50%.
Same read-out and setting: for `CCCCCCCCCCc1ccc2oc(NC[C@@H]3CCNC3)nc2c1` the value was 50%; for `CCCCCCCCCCc1ccc2oc(CCCCN)nc2c1`, 0%.
For the compound `CCCCCCCCCCc1ccc2oc(N(C)CCN)nc2c1`, the inhibition amounted to 0%.
Turning to `CCCCCCCCCCc1ccc2oc(NC3CNC3)nc2c1`, the inhibition came to 20%.
Still for that read-out and setting: the result for `CCCCCCCCCCc1ccc2oc(NC[C@H]3CCNC3)nc2c1` reads 87%.
Still for that read-out and setting: the result for `CCCCCCCCCCc1ccc(-c2noc(CCCN)n2)cc1` reads 44%; that for `CCCCCCCCCCc1ccc2oc(N3CCNCC3)nc2c1`, 18%; that for `CCCCCCCCCCc1ccc2oc(NC[C@H]3CCCN3)nc2c1`, 0%.
On the same count and under the same terms, for `CCCCCCCCCCc1ccc2oc(N3CC[C@H](N)C3)nc2c1` the value was 1%; for `CCCCCCCCCCc1ccc2oc(NC[C@H]3CCCNC3)nc2c1`, 2%; for `CCCCCCCCCCc1ccc2oc(N[C@@H]3CCNC3)nc2c1`, 47%.
As for `CCCCCCCCCCc1ccc2oc(NCCCN)nc2c1`, the inhibition turned out to be 15%.
Take `CCCCCCCCCCc1ccc2oc(NCCCCN)nc2c1`: the inhibition was 32%.
Still for that read-out and setting: the result for `CCCCCCCCCCc1ccc2oc(NC3CCNCC3)nc2c1` reads 54%; that for `CCCCCCCCCCc1ccc2oc(N[C@@H]3CCCNC3)nc2c1`, 63%.

For another assay, the target named is T1, Sphingosine-1-phosphate transporter SPNS2 (Mus musculus). Kind of assay: Inhibition of mouse Spns2 expressed in Hela cells assessed as S1P release at 0.3 uM incubated for 18 to 20 hrs by LC-MS/MS analysis relative to control. It is filed as cell-based. The conditions noted are these: time 18-20 hrs. In outline: as §1
Consider `CCCCCCCCc1ccc2oc(NC[C@H]3CCNC3)nc2c1`, for which the inhibition turned out to be 42%.
The same measure, in the same setting: for `CCCCCCCCCCCCc1ccc2oc(NC[C@H]3CCNC3)nc2c1` the value was 36%; for `CCCCCCCCCCc1ccc2oc(NC[C@H]3CCNC3)nc2c1`, 56%.
On the same count and under the same terms, for `CCCCCCCCCCc1ccc(-c2noc(CCCN)n2)cc1` the value was 30%.
Still for that read-out and setting: the result for `CCCCCCCCCCCc1ccc2oc(NC[C@H]3CCNC3)nc2c1` reads 52%; that for `CCCCCCCCCc1ccc2oc(NC[C@H]3CCNC3)nc2c1`, 77%; that for `CCCCCCCCCCc1ccc2[nH]c(NC[C@H]3CCNC3)nc2c1`, 34%.

The subject of the next assay is Mus musculus. In words: Decrease in plasma S1P level in mouse C57BL/6j at 10 mg/kg, ip measured after 4 hrs by LC-MS/MS analysis. It counts as functional, organism-based.
Conditions: not given
A digest of the protocol:
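Female C57BL/6j mice were injected IP at 10 mg/Kg, or with vehicle (PEG400/ethanol/solutol/water). Plasma was taken 4 h post dose. S1P was quantified by LC-MS/MS after TCA precipitation with a d7-S1P internal standard and methanol extraction. Comparison was by t-test.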
Turning to `CCCCCCCCCCc1ccc2oc(NC[C@H]3CCNC3)nc2c1`, the outcome was inactive.

Another assay has as its system Mus musculus. In words: Decrease in circulating lymphocyte count in mouse C57BL/6j blood at 10 mg/kg, ip […].
Conditions: not given
In the case of `CCCCCCCCCCc1ccc2oc(NC[C@H]3CCNC3)nc2c1`, the result was Active.
